Activity calls are given as the source filed them.
What was measured:
Cavia porcellus [1] = species on record: Cavia porcellus; test: Agonist activity at beta-adrenoceptor in guinea pig trachea assessed as […] of carbachol-induced contraction by force-displacement transducer analysis; assay type: tissue-based
Method in brief: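 Tissue strips held at 1 g tension in Krebs bicarbonate-glucose solution at 37°, equilibrated 1-1.5 h, then drug-induced tension changes recorded isometrically. Cumulative log-concentration curves were built, and the ED₅₀ (concentration giving half-maximal response) was read from each curve.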

Cavia porcellus [2] = species on record: Cavia porcellus; test: Chronotropic activity in guinea pig atrium assessed as increase in atrial rate by force displacement transducer analysis; assay type: functional, tissue-based; conditions: Cardiac atrium
Method in brief: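 Isolated right atrium given cumulative test doses, with rate recorded over 3 min per dose at 1- and 3-min readings. Chronotropic responses were expressed relative to the maximum from 10⁻⁵ M isoproterenol added at the end of each run. ED₅₀ (half-maximal) was taken from individual plots.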

Rattus norvegicus = species on record: Rattus norvegicus; test: Induction of lipolysis in Sprague-Dawley rat fat cells assessed as increase in glycerol level at 10^-8 to 10^-4 M; assay type: functional
Method in brief: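 Fat cells from epididymal tissue of nonfasted male rats (200–250 g) were isolated by collagenase digestion in Krebs bicarbonate with 3% BSA. Drug (1×10⁻⁸–3×10⁻⁴ M) was incubated 1 h at 37° in air, stopped with equal-volume 10% TCA, and glycerol assayed. Release was normalized to 10⁻⁶ M isoproterenol maximum; mean of N=3 ± SEM.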

Measured: Activity

COc1cc(CC(NC(C)C)c2ccc(O)c(O)c2)cc(OC)c1OC (stereo not given)
active: all assays above

CNC(Cc1cc(OC)c(OC)c(OC)c1)c1ccc(O)c(O)c1 (stereo not given)
active: all assays above

COc1cc(CC(N)c2ccc(O)c(O)c2)cc(OC)c1OC (stereo not given)
active: all assays above

COc1cc(C[C@@H]2NCCc3cc(O)c(O)cc32)cc(OC)c1OC (racemic)
active: all assays above

CCNC(Cc1cc(OC)c(OC)c(OC)c1)c1ccc(O)c(O)c1 (stereo not given)
active: all assays above
